This sample holds only a part of the variants without activity.
B1: tRNA (parent)
chain: GUUCCGUUGGCGUAAUGGUAACGCGUCUCCCUCCUAAGGAGAAGACUGCGGGUUCGAGUCCCGUACGGAACG

Variants of: B1
Test: yeast fitness relative to wild type (ratio to wild type); higher = fitter; tRNA-Arg(CCU), competitive growth, 37 C, YPD
In short: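 Variants of the tRNA-Arg(CCU) gene, chemically synthesised with a 3% per-site mutation rate at 69 sites, were placed at the native genomic locus in Saccharomyces cerevisiae. The pooled strains were competed in YPD at 37°C for 24 hours in six parallel replicates. Gene amplicons from the start population and from each end population were read by 100-nucleotide paired-end sequencing. Darwinian fitness relative to wild type came from changes in genotype frequencies; genotypes needed ≥ 100 starting reads, and estimates < 0.5 were set to 0.5.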

| Variant | yeast fitness |
| --- | --- |
| A36G A65G | 0.831 |
| G12A G17U C49G C60U G68A | ≤ 0.5 |
| A20G A21C C30A G41C C66U | 0.526 |
| C5A G25A | 1.03 |
| G6A C11G C33G A70U | ≤ 0.5 |
| G10C A14U C29G | 0.584 |
| U16A C31A | 0.645 |
| U8C C24G G50A | ≤ 0.5 |
| U2A C4A U19G | ≤ 0.5 |
| C4U C5U C27G C31G | ≤ 0.5 |
| G6A G50A A65U | ≤ 0.5 |
| C30G C66U | 0.606 |
| A21C A57C C62A | ≤ 0.5 |
| U35A C46A C49G | ≤ 0.5 |
| A21C C22U C46U G48A G56A C60A C62A | ≤ 0.5 |
| U8A A36G A40C U47A | ≤ 0.5 |
| U26A A40C U64C C66A | ≤ 0.5 |
| U3C A21G C46A G56A | ≤ 0.5 |
| A21G U28A C30U C62A | 0.744 |
| C27G G51A G63C | ≤ 0.5 |
| U32A G56C | 0.594 |
| A14C G23A C34A C49G | ≤ 0.5 |
| C30A U32A A57C | ≤ 0.5 |
| U16G A43C | 0.919 |

| Variant | yeast fitness |
| --- | --- |
| C5A U32G C49G | ≤ 0.5 |
| G39A C49A | 0.598 |
| C5A A20U C27G G41A A57U U64A | 0.642 |
| U3C U8A A43G A57U G63A | ≤ 0.5 |
| C33G A57U | ≤ 0.5 |
| U2G C4U U8C | 0.732 |
| C22G C27G C31G C61G A69C | ≤ 0.5 |
| C33G G56C | 0.679 |
| C5G C11U G67C | 0.699 |
| C30G C34G C66U | ≤ 0.5 |
| C11U A40U C46U C60G | 0.589 |
| U13C G44C G58A | 0.927 |
| U19C C46G | 0.943 |
| C29U C30U C31G C34G A37C A45G | ≤ 0.5 |
| A21U A42G C60A | ≤ 0.5 |
| G6C U16A G23C U64A | ≤ 0.5 |
| C11G G12C A43U G44A | 0.612 |
| G23A C30A C46G | 0.706 |
| G25C U26G A36G C46G A70U | ≤ 0.5 |
| C5A C11U G18C U19A C27A C33A C61G A70G | ≤ 0.5 |
| C11U A69U | 0.949 |
| U3A G18A C22U U64C A70G | ≤ 0.5 |
| U16A G18A | 0.846 |
| C5G A21U C29U A37U A43G C66G | ≤ 0.5 |

| Variant | yeast fitness |
| --- | --- |
| G9C C34G A70G | ≤ 0.5 |
| C22G A57G A65G | 0.624 |
| A20U C46U A69C | 0.744 |
| G9A G10A C31G | ≤ 0.5 |
| U3A A37C A43C | ≤ 0.5 |
| C30A G68C | 0.823 |
| G17C C55U A69U | ≤ 0.5 |
| U2G A36G | 0.953 |
| C4A G23A C29U C34G G38C | ≤ 0.5 |
| U7G C11G C30G G41C | ≤ 0.5 |
| U2C U8C G44A U53C A70U | ≤ 0.5 |
| U13A A42C C62A | 0.57 |
| G17C C24A A69C | 0.553 |
| C5G U26G | 0.625 |
| A45C A57G | 0.858 |
| G18C G25C U28G A42G C49U A57U | 0.557 |
| A36U C49A G52A | ≤ 0.5 |
| C30G A70G | 0.722 |
| U7C G58A | 1.06 |
| U3G A65G | 1.1 |
| A20U A43C | 0.775 |
| A15C A21U C24U A57G G67U | 0.542 |
| C11U A43G | 0.945 |
| G12A C30A C55A G67A | ≤ 0.5 |

| Variant | yeast fitness |
| --- | --- |
| U13C G38A A70U | 0.525 |
| C31U U32G | 0.662 |
| A15G G25C G48C | 0.576 |
| U16A G18U A37C C60A A70G | ≤ 0.5 |
| C22G A69C | 0.82 |
| A14C A20U C60G | 0.571 |
| G6C C22U C24G C27U C29A C30U C31G C49U C66U G67A | ≤ 0.5 |
| C4A G6A A65U | 0.539 |
| C11U U59A U64G | ≤ 0.5 |
| C27G C46U G50A C66U | ≤ 0.5 |
| A21G C34U G48A G67A | ≤ 0.5 |
| G12C C27G U32C A37G | ≤ 0.5 |
| U7A C11U U47A | ≤ 0.5 |
| C24A G48C G67C | ≤ 0.5 |
| C4U G10A U19C C24U | 0.721 |
| G12A C24G U26G A40U | ≤ 0.5 |
| U28C A43U G48C C60G | ≤ 0.5 |
| C24A A57C | ≤ 0.5 |
| U16G C22G A43C | 0.587 |
| U7A A20G G23A U26G | 0.548 |
| C4U A15C C30G A69C | ≤ 0.5 |
| A21G A45U A65U | 0.674 |
| U2G C49G G50C | 0.536 |
| U8C G17A G50A A69C | ≤ 0.5 |

| Variant | yeast fitness |
| --- | --- |
| C4U A14U G39A C49G | ≤ 0.5 |
| G25C C29G C46G | ≤ 0.5 |
| U19C U28C | 0.992 |
| G25A C29A | 0.609 |
| G12A C31U C61U U64A | ≤ 0.5 |
| C22G C33A C49G | 0.592 |
| U19A C31A A37G C49U | ≤ 0.5 |
| C5G C29A | 0.604 |
| C11U C62G | 0.912 |
| A37U G58C | 0.789 |
| U2G A15U U47A C62A | ≤ 0.5 |
| G12A G18C U19C C29U | ≤ 0.5 |
| A42G C61G C66A | ≤ 0.5 |
| C11U U47G | 0.688 |
| U2A G18A G44C | ≤ 0.5 |
| C5A C22A G50C A69C | 0.845 |
| G6C A57G | 0.968 |
| U7G U32G | 0.569 |
| G39A G44A G51A | 0.597 |
| A37C G41C A45G | ≤ 0.5 |
| G10A U59C G68C | ≤ 0.5 |
| A15G C46U A65U | 0.735 |
| U13A A15G | 0.932 |
| U2C G10C C31U A43G | 0.525 |

| Variant | yeast fitness |
| --- | --- |
| A15U G48C G67C | ≤ 0.5 |
| U2C C55A G56C G67C | ≤ 0.5 |
| U3C G6A | 0.866 |
| C5G C33A A57G | 0.59 |
| U2C U8C A21U C29U G39A G51C C60U C66G | ≤ 0.5 |
| A20C G25C C31U A43G G51A G67A | 0.583 |
| A42G G48A C61G | ≤ 0.5 |
| A20U A37C C46G | 0.528 |
| C5A A42U | 0.767 |
| A14G C31G A69C | 0.652 |
| C5G C11A U26C A40U U64C | ≤ 0.5 |
| C33U G41A C61G | ≤ 0.5 |
| U16A C60U U64C A65C | ≤ 0.5 |
| G25A G41C A57U | 0.649 |
| C24G G39C | 0.608 |
| C5G A57G C66A | 0.564 |
| A14C G25C G48A G50A | ≤ 0.5 |
| C11A C30G A45U G56C | ≤ 0.5 |
| U7A C24U A69U | ≤ 0.5 |
| G10A G38C | 0.549 |
| C5G G50A A69C | 0.571 |
| C11U G48C A65G | 0.714 |
| U3G U16G | 1.02 |
| U7G A42U | 0.683 |

| Variant | yeast fitness |
| --- | --- |
| C5U G10A A20G A36U A43C | ≤ 0.5 |
| U47C G52A G63A | ≤ 0.5 |
| G67C A70U | 0.904 |
| C11U U28C C29G | 0.541 |
| U3C U47A | 0.907 |
| U3C U47G | 0.7 |
| U2G C30U | 0.843 |
| U8C U59G | 0.901 |
| A14G A15C A21G C46A A69U | ≤ 0.5 |
| A21G C34U A37G C60A | 0.651 |
| C31G C61U G68A | ≤ 0.5 |
| G50A | 1 |
| U7C A14G C29U C31U C33U C49U | ≤ 0.5 |
| A40C C46U | 0.875 |
| C4G U16C U19C U32A C46U G63C | ≤ 0.5 |
| C24U C55G C61G | ≤ 0.5 |
| A14G C22G C33U G58A C60A | 0.51 |
| C49G A65U | 0.748 |
| U26C G44A G68U | 0.533 |
| C33G G56C C62U | ≤ 0.5 |
| G17C U47A | 0.695 |
| C24A C49A | 0.577 |
| U7A U8A U35C | 0.601 |
